According to ChEMBL document CHEMBL1138183, “Design, synthesis, and biological evaluation of isoquinoline-1,3,4-trione derivatives as potent caspase-3 inhibitors” (J Med Chem, 2006):
Activity calls are given as the source filed them. No cut-off for these calls is given here. Peptide text beside a SMILES is read from it. * marks the point of attachment. Cbz = O=C(OCc1ccccc1)*; CH2F = FC*

Legend:
[1] = target: T1, Caspase-6 (Homo sapiens, UniProt P55212); test: Inhibition of caspase6
T1 sequence (P55212 whole entry): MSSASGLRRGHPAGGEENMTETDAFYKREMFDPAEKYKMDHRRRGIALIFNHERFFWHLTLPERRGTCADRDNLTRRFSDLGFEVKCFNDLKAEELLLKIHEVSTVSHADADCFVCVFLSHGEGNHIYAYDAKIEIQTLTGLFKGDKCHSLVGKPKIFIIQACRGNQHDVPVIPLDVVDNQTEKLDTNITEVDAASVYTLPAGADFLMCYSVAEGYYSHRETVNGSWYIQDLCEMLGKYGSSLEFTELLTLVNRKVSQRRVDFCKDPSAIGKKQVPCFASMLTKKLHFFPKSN
How it was run: (§1)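 Enzymes (caspases 2, 6 and 7; proteasome, trypsin, thrombin, papain, calpain-I) preincubated with inhibitor 30 min in their own buffer at optimal pH. Substrates at 10–100 µM, assayed at 35 °C. pNA release followed at 405 nm for 1–3 min; initial hydrolysis rate taken.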

[2] = test system: Proteasome; test: Inhibition of proteasome; assay type: subcellular; how it was run: as §1
[3] = target: T2, Caspase-7 (Homo sapiens, UniProt P55210); test: Inhibition of caspase7; how it was run: as §1
T2 sequence (P55210 whole entry): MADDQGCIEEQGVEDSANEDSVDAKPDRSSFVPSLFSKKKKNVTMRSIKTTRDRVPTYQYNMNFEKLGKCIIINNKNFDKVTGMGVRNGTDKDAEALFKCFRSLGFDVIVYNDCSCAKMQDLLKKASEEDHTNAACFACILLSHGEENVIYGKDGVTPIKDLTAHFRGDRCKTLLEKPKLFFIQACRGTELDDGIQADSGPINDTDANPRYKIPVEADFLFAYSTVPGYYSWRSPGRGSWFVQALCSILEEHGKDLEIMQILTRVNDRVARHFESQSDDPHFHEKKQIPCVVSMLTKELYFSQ

[4] = target: Caspase-8 (Homo sapiens, UniProt Q14790); test: Inhibition of caspase8
Sequence of Caspase-8 (Q14790 217-374 limits assumed): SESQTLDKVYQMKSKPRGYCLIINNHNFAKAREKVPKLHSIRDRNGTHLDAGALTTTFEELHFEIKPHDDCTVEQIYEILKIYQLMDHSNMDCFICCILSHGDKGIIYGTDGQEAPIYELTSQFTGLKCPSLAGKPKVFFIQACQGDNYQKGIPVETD
Sequence of Caspase-8 (Q14790 385-479 limits assumed): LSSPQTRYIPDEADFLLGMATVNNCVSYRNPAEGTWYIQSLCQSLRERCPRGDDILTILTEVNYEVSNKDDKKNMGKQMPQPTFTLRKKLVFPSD

[5] = target: Prothrombin (Homo sapiens, UniProt P00734); test: Inhibition of thrombin; how it was run: as §1
[6] = target: Trypsin (Homo sapiens, UniProt P07477+P07478+P35030); test: Inhibition of trypsin; assay type: protein assay; how it was run: as §1
[7] = target: T3, Caspase-3 (Homo sapiens, UniProt P42574); test: Inhibition of caspase3
T3 sequence (P42574 whole entry): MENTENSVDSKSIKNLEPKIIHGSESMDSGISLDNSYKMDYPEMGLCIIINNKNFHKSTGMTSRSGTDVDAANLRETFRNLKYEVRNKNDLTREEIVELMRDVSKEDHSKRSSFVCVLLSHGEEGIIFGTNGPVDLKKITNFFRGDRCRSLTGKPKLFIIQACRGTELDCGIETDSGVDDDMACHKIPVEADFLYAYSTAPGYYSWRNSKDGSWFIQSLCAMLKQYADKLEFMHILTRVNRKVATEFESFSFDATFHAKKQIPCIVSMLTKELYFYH

[8] = target: T4, Papain (Carica papaya, UniProt P00784); test: Inhibition of papain; how it was run: as §1
T4 sequence (P00784 whole entry): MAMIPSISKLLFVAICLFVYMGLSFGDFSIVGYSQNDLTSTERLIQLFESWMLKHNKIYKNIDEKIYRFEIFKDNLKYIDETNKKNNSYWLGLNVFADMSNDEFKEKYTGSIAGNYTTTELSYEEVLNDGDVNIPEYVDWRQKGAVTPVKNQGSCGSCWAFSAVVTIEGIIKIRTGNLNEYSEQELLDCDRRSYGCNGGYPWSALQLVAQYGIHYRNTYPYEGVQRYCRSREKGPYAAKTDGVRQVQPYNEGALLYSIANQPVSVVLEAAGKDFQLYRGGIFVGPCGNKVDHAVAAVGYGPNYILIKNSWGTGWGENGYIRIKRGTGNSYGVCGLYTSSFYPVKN

[9] = target: T5, Caspase-2 (Homo sapiens, UniProt P42575); test: Inhibition of caspase2; how it was run: as §1
T5 sequence (P42575 whole entry): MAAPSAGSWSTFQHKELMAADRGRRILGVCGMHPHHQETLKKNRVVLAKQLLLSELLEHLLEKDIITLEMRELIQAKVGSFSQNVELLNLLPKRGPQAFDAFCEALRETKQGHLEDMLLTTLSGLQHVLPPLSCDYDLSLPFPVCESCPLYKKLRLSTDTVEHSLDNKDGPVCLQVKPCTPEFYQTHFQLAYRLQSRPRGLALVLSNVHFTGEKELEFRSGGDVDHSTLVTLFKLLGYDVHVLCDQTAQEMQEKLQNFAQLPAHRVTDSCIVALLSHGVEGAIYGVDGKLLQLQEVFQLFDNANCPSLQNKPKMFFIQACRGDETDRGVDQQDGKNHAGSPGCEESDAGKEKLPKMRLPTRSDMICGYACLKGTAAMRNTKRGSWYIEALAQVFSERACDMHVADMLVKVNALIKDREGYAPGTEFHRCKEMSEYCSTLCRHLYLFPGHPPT

[10] = target: Calpain 1 (Homo sapiens, UniProt P07384); test: Inhibition of calpain1; assay type: protein-complex assay; how it was run: as §1
Sequence of Calpain 1 (P04632 whole entry): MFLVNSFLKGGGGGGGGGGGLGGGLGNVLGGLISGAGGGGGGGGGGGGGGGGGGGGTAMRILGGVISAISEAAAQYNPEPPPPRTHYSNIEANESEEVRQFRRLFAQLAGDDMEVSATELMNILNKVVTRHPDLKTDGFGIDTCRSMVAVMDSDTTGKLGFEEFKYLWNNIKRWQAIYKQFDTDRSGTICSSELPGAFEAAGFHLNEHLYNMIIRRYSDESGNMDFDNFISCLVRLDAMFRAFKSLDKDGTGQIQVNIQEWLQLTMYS
Sequence of Calpain 1 (P07384 whole entry): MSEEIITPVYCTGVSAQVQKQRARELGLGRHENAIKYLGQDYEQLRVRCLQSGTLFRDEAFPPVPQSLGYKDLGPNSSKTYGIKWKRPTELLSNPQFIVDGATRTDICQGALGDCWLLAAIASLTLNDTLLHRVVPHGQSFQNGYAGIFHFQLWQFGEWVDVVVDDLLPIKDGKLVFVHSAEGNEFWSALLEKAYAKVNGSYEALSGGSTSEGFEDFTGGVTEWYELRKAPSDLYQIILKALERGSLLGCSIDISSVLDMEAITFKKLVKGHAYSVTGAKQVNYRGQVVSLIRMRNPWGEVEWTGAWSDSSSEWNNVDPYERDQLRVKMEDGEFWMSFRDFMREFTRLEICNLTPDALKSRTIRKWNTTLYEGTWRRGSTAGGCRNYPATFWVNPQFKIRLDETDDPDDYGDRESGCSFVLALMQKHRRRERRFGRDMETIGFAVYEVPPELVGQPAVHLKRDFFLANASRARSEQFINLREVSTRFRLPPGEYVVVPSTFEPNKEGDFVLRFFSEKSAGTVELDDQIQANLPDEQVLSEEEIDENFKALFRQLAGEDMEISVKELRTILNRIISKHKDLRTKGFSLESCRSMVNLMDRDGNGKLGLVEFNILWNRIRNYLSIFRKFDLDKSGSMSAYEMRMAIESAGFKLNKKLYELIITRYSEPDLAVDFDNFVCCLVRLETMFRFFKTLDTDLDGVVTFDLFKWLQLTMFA

[11] = target: T6, Caspase-3 (Homo sapiens) (UniProt P42574); test: Inhibition of caspase3 activity in camptothecin-induced apoptotic Jurkat T cells at 2 uM; assay type: functional, cell-based
T6 sequence (whole entry): T3 sequence (P42574 whole entry)
How it was run: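 Jurkat cells (1 × 10⁵ cells/mL) preincubated 30 min at 37 °C, given inhibitor for 2 h, then 2 µM camptothecin for 4 h. Lysed by freeze–thaw cycles, spun at 12000g. Lysate assayed with 100 µM Ac-DEVD-AMC in HEPES pH 7.0, sucrose, CHAPS and DTT. AMC fluorescence (ex 360/em 460 nm) read 20 min at room temperature, normalised to Bradford protein.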

[12] = test system: Rattus norvegicus; test: Decrease in infarct volume of ischemic damage in transient MCA occlusion model of Sprague-Dawley rat at 1 mg/kg, sc; assay type: functional; design: scale not given: the % may be the effect or the level left
How it was run: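 Male Sprague-Dawley rats (200–240 g); transient MCA occlusion for 1.5 h. Drug in DMSO given sc at 0.5 mL/kg, 5 min after occlusion start. Sacrifice at 24 h; 2 mm coronal slices stained with TTC. Infarct volume corrected by indirect method (contralateral minus intact ipsilateral area); n=8 per group, mean ± SE vs saline-treated animals, one-way ANOVA with Dunnett's test.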

IC50 [1] [nM]	IC50 [2] [nM]	IC50 [3] [nM]	IC50 [4] [nM]	IC50 [5] [nM]	IC50 [6] [nM]	IC50 [7] [nM]	IC50 [8] [nM]	IC50 [9] [nM]	IC50 [10] [nM]	Activity [11] [RFU/µg/min]	Compound	Activity ([12]; route subcutaneous) [%]	Activity [12]
201	> 5000	136	1120	> 5000	> 5000	68	> 5000	859	> 5000	–	O=C(O)CCC(=O)Nc1ccc2c(c1)C(=O)C(=O)NC2=O	–	–
2850	> 5000	2710	24700	> 5000	> 5000	1380	> 5000	5670	> 5000	–	O=C1NC(=O)c2cc(NC(=O)c3ccc([N+](=O)[O-])cc3)ccc2C1=O	–	–
–	–	–	–	–	–	–	–	–	–	3.6	CC(C)[C@H](NC(=O)OCc1ccccc1)C(=O)N[C@@H](C)C(=O)N[C@@H](CC(=O)O)C(=O)CF (Cbz-Val-Ala-Asp-CH2F)	–	–
137	> 5000	218	835	> 5000	> 5000	113	> 5000	537	> 5000	–	COc1ccccc1NC(=O)CCC(=O)Nc1ccc2c(c1)C(=O)C(=O)NC2=O	77	–
–	–	–	–	–	–	–	–	–	–	3.4	CC(=O)N[C@@H](CC(=O)O)C(=O)N[C@@H](CCC(=O)O)C(=O)N[C@H](C(=O)N[C@H](C=O)CC(=O)O)C(C)C	–	–
283	> 5000	139	575	> 5000	> 5000	83	> 5000	530	> 5000	–	O=C(CCCl)Nc1ccc2c(c1)C(=O)C(=O)NC2=O	–	–
216	> 5000	63	425	> 5000	> 5000	40	> 5000	233	> 5000	–	CC(=O)OC(C(=O)Nc1cccc2c1C(=O)C(=O)NC2=O)c1ccccc1 (configuration not stated)	–	–
124	> 5000	64	288	> 5000	> 5000	25	> 5000	231	> 5000	–	O=C(CCC(=O)N1CCCCC1)Nc1ccc2c(c1)C(=O)C(=O)NC2=O	–	–
474	> 5000	386	–	> 5000	> 5000	–	> 5000	1530	> 5000	–	O=C1NC(=O)c2ccccc2C1=O	–	inactive
